Test results: ChEMBL document CHEMBL2346523, “Synthesis and in vitro and in vivo characterization of highly β1-selective β-adrenoceptor partial agonists” (J Med Chem, 2013)
Active and inactive are the calls of the source. The calls are words filed in the database; no cut-off is given here.

Legend:
CHO-K1 = test: Selectivity ratio of Kd for human beta1 adrenoceptor expressed in CHOK1 cells by radioligand displacement assay to Kd for human beta2 adrenoceptor expressed in CHOK1 cells by radioligand displacement assay; type: cell-based
Procedure, shortened: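 Whole-cell 3H-CGP 12177 binding (0.73 nM) in confluent CHO-K1 cells expressing human β1 or β2, 2 h at 37 °C. Cells were washed with cold PBS and counted by scintillation. Nonspecific binding was defined with 10 μM propranolol. IC50 came from a one-site fit, converted to KD; […] KD ratio. Triplicate points.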

[1] = target: T1, Beta-3 adrenergic receptor (Homo sapiens, UniProt P13945); test: Agonist activity at human beta3 adrenoceptor expressed in CHOK1 cells assessed as induction of [3H]cAMP accumulation at 10 uM after 5 hrs relative to isoprenaline; type: functional, cell-based; conditions: CHO-K1
Procedure, shortened: (§1)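 CHO-K1 cells stably expressing human β3 (790 fmol/mg protein) were grown to confluence and prelabelled 2 h with 2 μCi/mL 3H-adenine. Cells then had 15 min in 1 mM IBMX, followed by ligand for 5 h. The reaction was stopped with HCl, and 3H-cAMP was isolated on Dowex/alumina columns. Responses are % of 10 μM isoprenaline. Mean ± SEM of separate experiments.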
Target sequence in this assay (P13945 whole entry, looked up): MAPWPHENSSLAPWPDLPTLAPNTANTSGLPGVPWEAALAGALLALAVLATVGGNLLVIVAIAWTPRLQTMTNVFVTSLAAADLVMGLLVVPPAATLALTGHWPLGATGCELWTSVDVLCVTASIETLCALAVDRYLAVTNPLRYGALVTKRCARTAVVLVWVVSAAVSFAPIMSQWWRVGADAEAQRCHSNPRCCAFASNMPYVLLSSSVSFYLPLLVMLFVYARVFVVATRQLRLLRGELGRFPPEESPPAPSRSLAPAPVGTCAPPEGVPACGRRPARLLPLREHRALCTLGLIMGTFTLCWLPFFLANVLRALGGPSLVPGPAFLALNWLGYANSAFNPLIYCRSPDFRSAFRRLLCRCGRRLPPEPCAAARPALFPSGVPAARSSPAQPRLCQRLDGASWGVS

[2] = target: T2, Beta-1 adrenergic receptor (Homo sapiens, UniProt P08588); test: Partial agonist activity at human beta1 adrenoceptor expressed in CHOK1 cells assessed as induction of [3H]cAMP accumulation after 5 hrs; type: functional, cell-based, CHO-K1
T2 sequence (P08588 whole entry): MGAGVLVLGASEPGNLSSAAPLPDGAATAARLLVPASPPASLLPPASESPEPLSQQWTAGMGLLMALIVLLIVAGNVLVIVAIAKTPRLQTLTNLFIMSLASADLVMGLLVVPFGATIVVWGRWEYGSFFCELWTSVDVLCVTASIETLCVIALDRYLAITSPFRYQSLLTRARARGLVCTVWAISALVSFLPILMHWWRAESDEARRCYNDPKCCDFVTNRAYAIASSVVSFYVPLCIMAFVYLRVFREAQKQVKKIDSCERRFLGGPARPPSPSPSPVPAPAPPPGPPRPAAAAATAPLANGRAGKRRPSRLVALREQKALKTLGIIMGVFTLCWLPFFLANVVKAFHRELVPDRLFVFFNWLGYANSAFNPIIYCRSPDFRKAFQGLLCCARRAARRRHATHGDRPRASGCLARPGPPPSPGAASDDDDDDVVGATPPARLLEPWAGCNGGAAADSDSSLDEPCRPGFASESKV

[3] = target: T1, Beta-3 adrenergic receptor; test: Antagonist activity at human beta3 adrenoceptor expressed in CHOK1 cells assessed as inhibition of cimaterol-induced [3H]cAMP accumulation incubated for 15 mins prior to cimaterol induction measured after 5 hrs; type: functional, cell-based, CHO-K1
Procedure, shortened: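 3H-cAMP accumulation in CHO-K1 cells stably expressing human β1, β2 or β3 adrenoceptors, prelabelled with 3H-adenine. Log KD was taken from the dose ratio shift, or by the Stephenson partial-agonist method when partial agonism was seen. Triplicates, on the same cell passage.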
Target sequence in this assay (P13945 whole entry): as the sequence (P13945 whole entry, looked up) above

[4] = target: T3, Beta-2 adrenergic receptor (Homo sapiens, UniProt P07550); test: Antagonist activity at human beta2 adrenoceptor expressed in CHOK1 cells assessed as inhibition of cimaterol-induced [3H]cAMP accumulation incubated for 15 mins prior to cimaterol induction measured after 5 hrs; type: functional, cell-based, CHO-K1
Target sequence in this assay (P07550 whole entry): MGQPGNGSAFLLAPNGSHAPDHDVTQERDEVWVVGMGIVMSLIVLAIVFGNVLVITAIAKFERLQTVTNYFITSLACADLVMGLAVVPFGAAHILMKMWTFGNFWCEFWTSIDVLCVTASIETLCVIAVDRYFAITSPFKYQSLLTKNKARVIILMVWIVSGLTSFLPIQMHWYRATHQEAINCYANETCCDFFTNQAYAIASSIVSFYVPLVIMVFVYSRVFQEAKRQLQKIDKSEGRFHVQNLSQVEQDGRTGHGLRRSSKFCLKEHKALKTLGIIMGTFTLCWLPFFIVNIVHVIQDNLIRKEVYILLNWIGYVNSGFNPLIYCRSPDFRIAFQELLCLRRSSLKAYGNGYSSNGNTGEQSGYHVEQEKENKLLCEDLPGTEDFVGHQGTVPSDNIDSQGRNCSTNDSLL

[5] = target: T2, Beta-1 adrenergic receptor; test: Antagonist activity at human beta1 adrenoceptor expressed in CHOK1 cells assessed as inhibition of cimaterol-induced [3H]cAMP accumulation incubated for 15 mins prior to cimaterol induction measured after 5 hrs; type: functional, cell-based, CHO-K1
[6] = target: T3, Beta-2 adrenergic receptor; test: Displacement of [3H]-CGP12177 from human beta2 adrenoceptor expressed in CHOK1 cells after 2 hrs by scintillation counting analysis; type: cell-based; conditions: for inhibition: CHO-K1
[7] = target: T2, Beta-1 adrenergic receptor; test: Displacement of [3H]-CGP12177 from human beta1 adrenoceptor expressed in CHOK1 cells after 2 hrs by scintillation counting analysis; type: cell-based, CHO-K1
[8] = target: T1, Beta-3 adrenergic receptor; test: Agonist activity at human beta3 adrenoceptor expressed in CHOK1 cells assessed as induction of [3H]cAMP accumulation after 5 hrs relative to isoprenaline; type: functional, cell-based; conditions: CHO-K1
Target sequence in this assay (P13945 whole entry, looked up): as the sequence (P13945 whole entry, looked up) above

[9] = target: T1, Beta-3 adrenergic receptor; test: Agonist activity at human beta3 adrenoceptor expressed in CHOK1 cells assessed as induction of [3H]cAMP accumulation at 100 uM after 5 hrs relative to isoprenaline; type: functional, cell-based; conditions: CHO-K1; procedure, shortened: as §1
Target sequence in this assay (P13945 whole entry, looked up): as above

Rattus norvegicus [10] = test: Partial agonist activity at beta1 adrenoceptor in conscious free moving Sprague-Dawley rat model assessed as increase in heart rate at 2 mg/kg, iv bolus followed by 1 mg/kg/hr, iv infusion for 90 mins measured for 0.5 hrs to 25 hrs relative to 120 ng/kg of isoprenaline; type: functional
Procedure, shortened: (§2)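 Conscious, unrestrained adult male Sprague–Dawley rats (300–350 g) with an implanted Doppler probe, an aortic catheter for blood pressure and heart rate, and a jugular catheter for dosing; studied 24 h after catheterisation. Atropine methyl nitrate 1 mg/kg/h was infused throughout. Isoprenaline 3 min infusions (12, 40, 120 ng/kg/min) were given before and from 30 min after saline or HCl salt iv bolus plus infusion. Response = third-minute value minus pre-infusion steady state; hindquarters conductance derived from BP and Doppler shift; n = 4.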

Rattus norvegicus [11] = test: Agonist activity at beta2 adrenoceptor in conscious free moving Sprague-Dawley rat model assessed as effect on hindquarters response at 2 mg/kg, iv administered as bolus dose followed by 1 mg/kg/hr, iv administered as 90 mins infusion measured for 0.5 hrs to 25 hrs; type: functional, organism-based; procedure, shortened: as §2
Rattus norvegicus [12] = test: Partial agonist activity at beta1 adrenoceptor in conscious free moving Sprague-Dawley rat model assessed as inhibition of heart rate responses at 2 mg/kg, iv administered as bolus followed by 1 mg/kg/hr, iv administered as 90 mins infusion measured for 0.5 hrs to 25 hrs relative to 40 to 120 ng/kg of isoprenaline; type: functional, organism-based; procedure, shortened: as §2

## O=C(NCCNCC(O)COc1ccc(OCCOC2CCCC2)cc1)Nc1ccc(C(F)(F)F)cc1 (centres undefined)
CHO-K1
  Selectivity ratio: 87

## O=C(NCCNCC(O)COc1ccc(OCCOC2CCCC2)cc1)Nc1cccc(F)c1 (centres undefined)
CHO-K1
  Selectivity ratio: 43

## O=C(NCCNCC(O)COc1ccc(OCCOC2CCCC2)cc1)Nc1ccc(Cl)cc1 (centres undefined)
CHO-K1
  Selectivity ratio: 110

## CCOCCOc1ccc(OCC(O)CNCCNC(=O)Nc2ccc(O)cc2)cc1 (centres undefined)
[1]
  Activity: 1.3%
[2]
  EC50: 22.9 nM
[3]; read-out: Kd
  Kd: > 10000 nM
[4]; read-out: Kd
  Kd: > 10000 nM
[5]
  Kd: 26.9 nM
[6]
  inhibition: inactive
[7]
  Kd: 91.2 nM

## Cc1cccc(NC(=O)NCCNCC(O)COc2ccc(OCCOC3CCCC3)cc2)c1 (centres undefined)
CHO-K1
  Selectivity ratio: 96

## CC(C)NCC(O)c1ccc(N)c(C#N)c1 (centres undefined)
[8]
  Activity: 89.6%

## O=C(NCCNCC(O)COc1ccc(OCCOC2CCCC2)cc1)Nc1ccc(O)cc1 (centres undefined)
[1]
  Activity: 4%
[2]
  EC50: 3.63 nM
[3]; read-out: Kd
  Kd: > 10000 nM
[4]; read-out: pKd (converted)
  Kd: 1450 nM
[5]
  Kd: 2.82 nM
CHO-K1
  Selectivity ratio: 478
[7]
  Kd: 7.41 nM

## N#Cc1ccccc1OCC(O)CNCCNC(=O)Nc1ccccc1 (centres undefined)
[1]
  Activity: 11.7%

## O=C(NCCNCC(O)COc1ccc(OCCOC2CCCC2)cc1)Nc1ccccc1 (centres undefined)
[1]
  Activity: 4%
[2]
  EC50: 4.47 nM
[3]; read-out: Kd
  Kd: > 10000 nM
[4]; read-out: pKd (converted)
  Kd: 1200 nM
[5]
  Kd: 3.47 nM
CHO-K1
  Selectivity ratio: 213
[6]
  Kd: 2630 nM
[7]
  Kd: 12.3 nM

## Cc1ccccc1NC(=O)NCCNCC(O)COc1ccc(OCCOC2CCCC2)cc1 (centres undefined)
CHO-K1
  Selectivity ratio: 11

## O=C(NCCNCC(O)COc1ccc(OCCOC2CCCC2)cc1)Nc1ccccc1C(F)(F)F (centres undefined)
CHO-K1
  Selectivity ratio: 13

## COc1ccc(NC(=O)NCCNCC(O)COc2ccc(OCCOC3CCCC3)cc2)cc1 (centres undefined)
CHO-K1
  Selectivity ratio: 87

## O=C(NCCNCC(O)COc1ccc(OCCOC2CCCC2)cc1)Nc1cccc(Cl)c1 (centres undefined)
[1]
  Activity: 2%
[2]
  EC50: 3.02 nM
[3]; read-out: pKd (converted)
  Kd: 6030 nM
[4]; read-out: pKd (converted)
  Kd: 794 nM
[5]
  Kd: 1.48 nM
CHO-K1
  Selectivity ratio: 331
[6]
  Kd: 2040 nM
[7]
  Kd: 6.17 nM

## COc1ccccc1NC(=O)NCCNCC(O)COc1ccc(OCCOC2CCCC2)cc1 (centres undefined)
CHO-K1
  Selectivity ratio: 12

## O=C(NCCNCC(O)COc1ccc(OCCOC2CCCC2)cc1)Nc1cccc(C(F)(F)F)c1 (centres undefined)
CHO-K1
  Selectivity ratio: 81

## O=C(NCCNCC(O)COc1ccc(OCCOCC2CC2)cc1)Nc1ccc(O)cc1 (centres undefined) [listing 1 of 2 here]
[2]
  EC50: 9.77 nM
[3]; read-out: Kd
  Kd: > 10000 nM
[4]; read-out: pKd (converted)
  Kd: 7080 nM
[5]
  Kd: 17.8 nM
[7]
  Kd: 32.4 nM

## O=C(NCCNCC(O)COc1ccc(O)cc1)N1CCOCC1 (centres undefined)
[9]
  Activity: 38.3%

## Cl.O=C(NCCNCC(O)COc1ccc(OCCOCC2CC2)cc1)Nc1ccc(O)cc1 (centres undefined)
Rattus norvegicus [10]
  Activity: 44%

## COc1cccc(NC(=O)NCCNCC(O)COc2ccc(OCCOC3CCCC3)cc2)c1 (centres undefined)
CHO-K1
  Selectivity ratio: 51

## O=C(NCCNCC(O)COc1ccc(OCCOC2CCCC2)cc1)Nc1ccc(Br)cc1 (centres undefined)
CHO-K1
  Selectivity ratio: 81

## O=C(NCCNCC(O)COc1ccc(OCCOC2CCCC2)cc1)Nc1ccc(F)cc1 (centres undefined)
CHO-K1
  Selectivity ratio: 60

## O=C(NCCNCC(O)COc1ccc(OCCOCC2CC2)cc1)Nc1ccc(O)cc1 (centres undefined) [listing 2 of 2 here]
Rattus norvegicus [11]
  Activity: inactive
Rattus norvegicus [12]
  inhibition: Active
[1]
  Activity: 12.5%
[6]
  inhibition: inactive

## O=C(NCCNCC(O)COc1ccc(OCCOC2CCCC2)cc1)Nc1ccccc1F (centres undefined)
CHO-K1
  Selectivity ratio: 76

## O=C(NCCNCC(O)COc1ccc(OCCOC2CCCC2)cc1)Nc1ccccc1Br (centres undefined)
CHO-K1
  Selectivity ratio: 10

## N#Cc1cc(OCCOCC2CC2)ccc1OCC(O)CNCCNC(=O)Nc1ccc(O)cc1 (centres undefined) [LK-204545]
[1]
  Activity: 8.6%
[3]; read-out: Kd
  Kd: > 10000 nM
[4]; read-out: pKd (converted)
  Kd: 2880 nM
[6]
  Kd: 5130 nM

## O=C(NCCNCC(O)COc1ccc(OCCOC2CCCC2)cc1)Nc1cccc(O)c1 (centres undefined)
CHO-K1
  Selectivity ratio: 110

## O=C(NCCNCC(O)COc1ccc(OCCOCCc2ccc(F)cc2)cc1)Nc1ccc(O)cc1 (centres undefined)
[1]
  Activity: 7.9%
[2]
  EC50: 2.29 nM
[3]; read-out: pKd (converted)
  Kd: 2630 nM
[4]; read-out: pKd (converted)
  Kd: 891 nM
[5]
  Kd: 1 nM
CHO-K1
  Selectivity ratio: 389
[6]
  Kd: 1230 nM
